Source: ChEMBL document CHEMBL1124197, “3-[1-(2-Benzoxazolyl)hydrazino]propanenitrile derivatives: inhibitors of immune complex induced inflammation” (1988)
Active and inactive are the calls of the source. No cut-off for these calls is given here.

Legend:
Rattus norvegicus [1] = species on record: Rattus norvegicus; assay: Effective dose required for 40% inhibition of rat dermal reverse passive Arthus reaction (RPAR); type: functional
Summary of the method: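 Fasted male rats received BSA intravenously and about 1 h later a challenge of rabbit anti-BSA given intradermally. Compound was dosed orally 30 min before the challenge. Rats were killed 4 h later and dermal lesion size was measured. ED40 with 95% confidence limits came from least-squares regression.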

Rattus norvegicus [2] = assay: In vivo inhibition of rat dermal passive revers arthus reaction following p.o. administration; Inactive.; type: functional, organism-based
Rattus norvegicus [3] = species on record: Rattus norvegicus; assay: Effect in rat pleural Carrageenan test (exudate white blood cells (WBC)); type: functional
Rattus norvegicus [4] = species on record: Rattus norvegicus; assay: Inhibition of pleural reverse passive Arthus reactions (exudate white blood cells (WBC)); type: functional
Summary of the method: (§1)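 Fasted male rats were given BSA intravenously, then about 1 h later rabbit anti-BSA intrapleurally. Oral dosing was 30 min before the challenge. After 4 h the rats were killed and pleural exudate fluid volume and white blood cell accumulation were determined. ED50 with 95% confidence limits came from least-squares regression.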

Rattus norvegicus [5] = species on record: Rattus norvegicus; assay: Inhibition of pleural reverse passive Arthus reactions (RPAR) in rat (exudate volume); type: functional; summary of the method: as §1
Rattus norvegicus [6] = species on record: Rattus norvegicus; assay: Effect in rat pleural Carrageenan test (exudate volume); type: functional

SMILES	ED40 (Rattus norvegicus [1])	other results
Cn1c(N(N)CCC#N)nc2ccccc21	349 µM/kg	–
CNC(=O)NN(CCC#N)c1nc2ccccc2o1	–	ED40 (Rattus norvegicus [2]): inactive
N#CCCN(N)c1nc2cc(-c3ccccc3)ccc2o1	–	ED40 (Rattus norvegicus [2]): inactive
Cc1cc2oc(N(N)CCC#N)nc2cc1Cl	36 µM/kg	–
NN(CCS(=O)(=O)c1ccccc1)c1nc2ccccc2o1	–	ED40 (Rattus norvegicus [2]): inactive
C[C@]12CCC(=O)C=C1CC[C@@H]1[C@@H]2[C@@H](O)C[C@@]2(C)[C@H]1CC[C@]2(O)C(=O)CO [HYDROCORTISONE]	33 µM/kg	ED50 (Rattus norvegicus [3]): 9 µmol/kg; ED50 (Rattus norvegicus [4]): 50 µmol/kg; ED50 (Rattus norvegicus [5]): 38 µmol/kg; ED50 (Rattus norvegicus [6]): 12 µmol/kg
N#CCCSc1nc2ccccc2o1	1268 µM/kg	–
COc1cc2nc(N(N)CCC#N)oc2cc1OC	650 µM/kg	–
COC(=O)CCN(N)c1nc2ccccc2o1	1208 µM/kg	–
COCCN(N)c1nc2cc(OC)ccc2o1	43 µM/kg	–
NN(CCC(=O)O)c1nc2ccccc2o1	–	ED40 (Rattus norvegicus [2]): inactive
N#CCCN(N)C1=NS(=O)(=O)c2ccccc21	643 µM/kg	–
[2H]C([2H])(C#N)CN(N)c1nc2ccccc2o1	255 µM/kg	–
Cc1cc(Cl)cc2nc(N(N)CCC#N)oc12	191 µM/kg	–
CCCN(N)c1nc2ccccc2o1	400 µM/kg	–
COCCN(N)c1nc2ccccc2o1	300 µM/kg	–
N#CCCN(NC(=O)NC1CCCCC1)c1nc2ccccc2o1	–	ED40 (Rattus norvegicus [2]): inactive
N#CCCN(N)c1nc2cc(Cl)ccc2o1	177 µM/kg	–
COC(=O)N(CCC#N)c1nc2ccccc2o1	–	ED40 (Rattus norvegicus [2]): inactive
N#CCCN(NC=O)c1nc2cc(C(F)(F)F)ccc2o1	87 µM/kg	–
NN(CCSc1ccccc1)c1nc2ccccc2o1	–	ED40 (Rattus norvegicus [2]): inactive
COc1ccc2nc(N(N)CCC#N)oc2c1	388 µM/kg	–
COCCN(N)c1nc2cc(C)ccc2o1	127 µM/kg	–
CCOC(=O)c1ccc2oc(N(N)CCC#N)nc2c1	–	ED40 (Rattus norvegicus [2]): inactive
CS(=O)(=O)c1ccc2oc(N(N)CCC#N)nc2c1	407 µM/kg	–
N#CCCN(N)C1=Nc2ccccc2C1	265 µM/kg	–

SMILES	ED40 (Rattus norvegicus [1])	other results
Cc1cc2oc(N(N)CCC#N)nc2c(C)c1C	139 µM/kg	–
Cc1cc(N(N)CCC#N)c2ccccc2n1	177 µM/kg	–
Cc1ccc2nc(N(N)CCC#N)oc2c1	216 µM/kg	–
CSCCN(N)c1nc2ccccc2o1	913 µM/kg	–
NC(=O)CCN(N)c1nc2ccccc2o1	1009 µM/kg	–
N#CCCN(N)c1nc2cc(F)ccc2o1	141 µM/kg	–
CNN(CCC#N)c1nc2ccccc2o1	250 µM/kg	–
N#CCCN(N)c1nc2cc(Oc3ccccc3)ccc2o1	–	ED40 (Rattus norvegicus [2]): inactive
C[S+]([O-])c1ccc2oc(N(N)CCC#N)nc2c1 (stereo not given)	607 µM/kg	–
COCCN(N)c1nc2cc(Cl)ccc2o1	136 µM/kg	–
Cc1cccc2nc(N(N)CCC#N)oc12	250 µM/kg	–
CSc1cc(C(C)(C)C)cc2nc(N(N)CCC#N)oc12	801 µM/kg	–
N#CCCN(N)c1nc2c(ccc3ccccc32)o1	346 µM/kg	–
COc1ccc2oc(N(N)CCC#N)nc2c1	59 µM/kg	ED50 (Rattus norvegicus [4]): 116 µmol/kg; ED50 (Rattus norvegicus [5]): 155 µmol/kg
CC(CC#N)N(N)c1nc2ccccc2o1 (stereo not given)	245 µM/kg	–
N#CCCN(N)c1nc2ccccc2o1	84 µM/kg	ED50 (Rattus norvegicus [3]): 171 µmol/kg; ED50 (Rattus norvegicus [4]): 243 µmol/kg; ED50 (Rattus norvegicus [5]): 238 µmol/kg; ED50 (Rattus norvegicus [6]): 105 µmol/kg
CCN(CC)CCN(N)c1nc2ccccc2o1	611 µM/kg	–
NN(CCCO)c1nc2ccccc2o1	576 µM/kg	–
Cc1cccc2oc(N(N)CCC#N)nc12	356 µM/kg	–
N#CCCN(N)C1Cc2ccccc2C1	565 µM/kg	–
N#CCCN(N)c1ccc(-c2ccccc2)nn1	672 µM/kg	–
Cc1ccc2oc(N(N)CCC#N)nc2c1	83 µM/kg	ED50 (Rattus norvegicus [4]): 175 µmol/kg; ED50 (Rattus norvegicus [5]): 148 µmol/kg
NN(CCO)c1nc2ccccc2o1	1247 µM/kg	–
N#CCC(=O)N(N)c1nc2ccccc2o1	–	ED40 (Rattus norvegicus [2]): inactive
NN(CC[S+]([O-])c1ccccc1)c1nc2ccccc2o1 (stereo not given)	719 µM/kg	–
CC(C#N)CN(N)c1nc2ccccc2o1 (stereo not given)	210 µM/kg	–

SMILES	ED40 (Rattus norvegicus [1])	other results
N#CCCC(N)c1nc2ccccc2o1 (stereo not given)	–	ED40 (Rattus norvegicus [2]): inactive
N#CCCN(N)c1ncc(-c2ccccc2)cn1	121 µM/kg	–
COCCN(N)c1nc2cc(C#N)ccc2o1	181 µM/kg	–
Cc1coc(N(N)CCC#N)n1	705 µM/kg	–
CS(=O)(=O)CCN(N)c1nc2ccccc2o1	278 µM/kg	–
N#CCCN(N)c1nc2cc3ccccc3cc2o1	306 µM/kg	–
CN(C)S(=O)(=O)n1c(N(N)CCC#N)nc2ccccc21	–	ED40 (Rattus norvegicus [2]): inactive
NN(CCc1ccccn1)c1nc2ccccc2o1	258 µM/kg	–
C/C=N\N(CCC#N)c1nc2ccccc2o1	625 µM/kg	–
Cc1nc(N(N)CCC#N)oc1C	519 µM/kg	–
C=NN(CCC#N)c1nc2ccccc2o1	845 µM/kg	–
N#CCCNc1nc2ccccc2o1	1302 µM/kg	–
NN(CCOc1ccccc1)c1nc2ccccc2o1	457 µM/kg	–
CC(C)(C)c1ccc2oc(N(N)CCC#N)nc2c1	345 µM/kg	–
N#CCCN(N)c1nc2cc(C(=O)c3ccccc3)ccc2o1	–	ED40 (Rattus norvegicus [2]): inactive
NN(CCc1ccccc1)c1nc2ccccc2o1	962 µM/kg	–
N#CCCN(N)c1nc(-c2ccccc2)c(-c2ccccc2)o1	332 µM/kg	–
CCOCCN(N)c1nc2cc(OC)ccc2o1	149 µM/kg	–
N#CCCN(N)c1nc2cc(OCc3ccccc3)ccc2o1	–	ED40 (Rattus norvegicus [2]): inactive
CC(=O)N(CCC#N)c1nc2ccccc2o1	–	ED40 (Rattus norvegicus [2]): inactive
CCc1ccc2oc(N(N)CCC#N)nc2c1	330 µM/kg	–
NN(CCOc1ccc(F)cc1)c1nc2ccccc2o1	800 µM/kg	–
Cc1cc2nc(N(N)CCC#N)oc2cc1C	413 µM/kg	–
N#CCCN(NC=O)c1nc2ccccc2o1	142 µM/kg	–
CCN(N)c1nc2ccccc2o1	254 µM/kg	–
C/N=C(\S)NN(CCC#N)c1nc2ccccc2o1	–	ED40 (Rattus norvegicus [2]): inactive

SMILES	ED40 (Rattus norvegicus [1])	other results
N#CCCN(N)c1ncco1	360 µM/kg	–
COc1ccc2oc(N(CCC#N)NC=O)nc2c1	200 µM/kg	–
CCNN(CCC#N)c1nc2ccccc2o1	196 µM/kg	–
Cc1cc(C)c2oc(N(N)CCC#N)nc2c1	161 µM/kg	–
N#CCCN(N)c1nc2cccc(Cl)c2o1	275 µM/kg	–
N#CCCN(N)c1nccs1	390 µM/kg	–
CS(=O)(=O)NN(CCC#N)c1nc2ccccc2o1	–	ED40 (Rattus norvegicus [2]): inactive
N#CCCN(C=O)c1nc2ccccc2o1	–	ED40 (Rattus norvegicus [2]): inactive
N#CCCN(N)c1cnccn1	760 µM/kg	–
NN(CCN1CCOCC1)c1nc2ccccc2o1	825 µM/kg	–
N#CCCN(N)c1nc2ccccc2s1	128 µM/kg	–
Cc1ccc2oc(N(CCC#N)NC=O)nc2c1	168 µM/kg	–
CC(=O)NN(CCC#N)c1nc2ccccc2o1	402 µM/kg	–
CSc1ccc2oc(N(N)CCC#N)nc2c1	399 µM/kg	–
N#CCCN(NC(N)=O)c1nc2ccccc2o1	–	ED40 (Rattus norvegicus [2]): inactive
Cc1cc(C)c2oc(N(N)CCC#N)nc2c1C	115 µM/kg	–
C#CCCN(N)c1nc2ccccc2o1	348 µM/kg	–
CC(C)S(=O)(=O)n1c(N(N)CCC#N)nc2ccccc21	–	ED40 (Rattus norvegicus [2]): inactive
N#CCCN(N)c1nc(-c2ccccc2)co1	119 µM/kg	–
N#CCCN(N)c1nc2cc(C#N)ccc2o1	66 µM/kg	–
N#CCCN(N)c1nc2cc(C(F)(F)F)ccc2o1	26 µM/kg	ED50 (Rattus norvegicus [4]): 92 µmol/kg; ED50 (Rattus norvegicus [5]): 70 µmol/kg
COC(=O)NN(CCC#N)c1nc2ccccc2o1	695 µM/kg	–
COCCN(N)c1nc2cc(C(F)(F)F)ccc2o1	47 µM/kg	–
